Here are results for 6 molecules from ChEMBL document CHEMBL1772996, “Bioactive constituents from the roots of Panax japonicus var. major and development of a LC-MS/MS method for distinguishing between natural and artifactual compounds” (J Nat Prod, 2011).

In test [1] the test system is Neutrophil. Nature of the test: Inhibition of fMLP/CB-activated human neutrophil degranulation assessed as inhibition of elastase release using MeO-Suc-Ala-Ala-Pro-Val-p-nitroanilide as a substrate after 5 mins. The class given is functional, cell-based. The method, boiled down:
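Neutrophils from dextran sedimentation, Ficoll Hypaque centrifugation and hypotonic erythrocyte lysis (>98% viable by trypan blue), held in Ca2+-free HBSS pH 7.4 at 4 °C; 5×10^5/mL cells with 100 μM substrate equilibrated 37 °C 2 min, compound 5 min, then 100 nM FMLP plus 0.5 μg/mL CB; A405 monitored continuously; expressed as % of initial rate in drug-free activated control; mean ± S.E.M., n = 3–4; top concentration 30 μM.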

For another test, the system named is A549. As to the kind of experiment: Cytotoxicity against human A549 cells assessed as growth inhibition after 3 days by sulforhodamine B assay. The class given is functional, cell-based. On the technique in general: In SRB staining, fixed cells bind dye roughly in proportion to their protein.
The test system of another test is DU-145. Nature of the test: Cytotoxicity against human DU145 cells assessed as growth inhibition after 3 days by sulforhodamine B assay. Format: functional.
For another test, the system named is KB. Nature of the test: Cytotoxicity against human KB cells assessed as growth inhibition after 3 days by sulforhodamine B assay. Format: functional.
For the next test, the system named is HCT-8. Nature of the test: Cytotoxicity against human HCT8 cells assessed as growth inhibition after 3 days by sulforhodamine B assay. Format: functional, cell-based.
The subject of test [2] is Neutrophil. As to the kind of experiment: Inhibition of fMLP/CB-stimulated superoxide anion generation in human neutrophils. The class given is functional, cell-based. The method, boiled down: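 Isolated human neutrophils (dextran sedimentation, Ficoll Hypaque, hypotonic lysis; >98% viable) with 0.5 mg/mL ferricytochrome c and 1 mM Ca2+, 37 °C 2 min, compound 5 min; CB 1 μg/mL 3 min, then 100 nM FMLP 10 min; SOD-inhibitable cytochrome c reduction followed continuously at 550 nm with stirring; mean ± S.E.M., n = 3–4; top concentration 30 μM.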

Test [3] deals with Neutrophil. Nature of the test: Inhibition of fMLP/CB-activated human neutrophil degranulation assessed as inhibition of elastase release at 30 uM using MeO-Suc-Ala-Ala-Pro-Val-p-nitroanilide as a substrate after 5 mins relative to control. Format: functional. The method, boiled down:
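Isolated human neutrophils (dextran sedimentation, Ficoll Hypaque, hypotonic erythrocyte lysis; >98% viable by trypan blue) at 5×10^5/mL in Ca2+-free HBSS pH 7.4 with 100 μM MeO-Suc-Ala-Ala-Pro-Val-p-nitroanilide. Equilibrated 37 °C 2 min, compound 5 min, then activated with 100 nM fMLP plus 0.5 μg/mL CB. A405 monitored continuously. Expressed as % of initial elastase release rate in drug-free fMLP/CB control; mean ± S.E.M., n = 3–4.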

In test [4] the test system is Neutrophil. As to the kind of experiment: Inhibition of fMLP/CB-stimulated superoxide anion generation in human neutrophils at 30 uM relative to control. Format: functional. The method, boiled down:
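Neutrophils isolated by dextran sedimentation, Ficoll Hypaque and hypotonic lysis, kept in Ca2+-free HBSS pH 7.4 at 4 °C. Given 0.5 mg/mL ferricytochrome c and 1 mM Ca2+, equilibrated 37 °C 2 min, compound 5 min. CB 1 μg/mL for 3 min, then 100 nM fMLP for 10 min. SOD-inhibitable ferricytochrome c reduction followed at 550 nm with stirring; mean ± S.E.M., n = 3–4.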

pIC50: −log10 of the molar value. Calls of active or inactive are those of the source. The calls are words filed in the database; no cut-off is given here.

On to `CCCCOC(=O)[C@H]1O[C@@H](O[C@H]2CC[C@]3(C)[C@H]4CC=C5[C@@H]6CC(C)(C)CC[C@]6(C(=O)O[C@@H]6O[C@H](CO)[C@@H](O)[C@H](O)[C@H]6O)CC[C@@]5(C)[C@]4(C)CC[C@H]3C2(C)C)[C@H](O)[C@@H](O)[C@@H]1O`, for which the pIC50 – broadly, the negative decadic logarithm of the IC50, by convention in mol/L – in the test on Neutrophil [1] is 5.14; with Neutrophil [2] it was 5.43. For the same molecule, the “growth inhibition (GI)” value in the test on A549, in the test on DU-145, in the test on KB and with HCT-8 was “inactive” each time.

Regarding `CCCCOC(=O)[C@H]1O[C@@H](O[C@H]2CC[C@]3(C)[C@H]4CC=C5[C@@H]6CC(C)(C)CC[C@]6(C(=O)O[C@@H]6O[C@H](CO)[C@@H](O)[C@H](O)[C@H]6O)CC[C@@]5(C)[C@]4(C)CC[C@H]3C2(C)C)[C@H](O)[C@@H](O)[C@@H]1O[C@@H]1O[C@@H](CO)[C@H](O)[C@H]1O` [TAIBAIENOSIDE I], the results for the negative-log IC50 (pIC50) with Neutrophil [1] and in the test with Neutrophil [2] were 5.87 and 5.65, respectively. In addition, the “growth inhibition (GI)” value in the test on A549, in the test on DU-145, with KB and in the test with HCT-8 was “inactive” each time.

On to `CC1(C)CC[C@]2(C(=O)O[C@@H]3O[C@H](CO)[C@@H](O)[C@H](O)[C@H]3O)CC[C@]3(C)C(=CC[C@@H]4[C@@]5(C)CC[C@H](O[C@@H]6O[C@H](C(=O)O[C@@H]7O[C@H](CO)[C@@H](O)[C@H](O)[C@H]7O)[C@@H](O[C@@H]7O[C@@H](CO)[C@H](O)[C@H]7O)[C@H](O)[C@H]6O)C(C)(C)[C@@H]5CC[C@]43C)[C@@H]2C1`, for which the figures for the pIC50 with Neutrophil [1] and in the test with Neutrophil [2] were 5.73 and 5.81, respectively. Moreover, the “growth inhibition (GI)” value in the test with A549, in the test with DU-145, in the test with KB and with HCT-8 was “inactive” in each case.

As to `COC(=O)[C@H]1O[C@@H](O[C@H]2CC[C@]3(C)[C@H]4CC=C5[C@@H]6CC(C)(C)CC[C@]6(C(=O)O[C@@H]6O[C@H](CO)[C@@H](O)[C@H](O)[C@H]6O)CC[C@@]5(C)[C@]4(C)CC[C@H]3C2(C)C)[C@H](O)[C@@H](O)[C@@H]1O[C@@H]1O[C@@H](CO)[C@H](O)[C@H]1O`, the “growth inhibition (GI)” value in the test with A549, with DU-145, in the test on KB and in the test on HCT-8 was “inactive” each time. Moreover, the inhibition (as a rule, the drop in the measured response relative to a control, in per cent) at 30 µM in the test with Neutrophil [3] came to 27.5%. Besides, the pIC50 in the test on Neutrophil [2] was 4.71.

For `CCCCOC(=O)[C@H]1O[C@@H](O[C@H]2CC[C@]3(C)[C@H]4CC=C5[C@@H]6CC(C)(C)CC[C@]6(C(=O)O[C@@H]6O[C@H](CO)[C@@H](O)[C@H](O)[C@H]6O)CC[C@@]5(C)[C@]4(C)CC[C@H]3C2(C)C)[C@H](O[C@@H]2OC[C@@H](O)[C@H](O)[C@H]2O)[C@@H](O)[C@@H]1O`, the “growth inhibition (GI)” value with A549, in the test with DU-145, in the test on KB and with HCT-8 was “inactive” throughout. Moreover, the inhibition at 30 µM in the test with Neutrophil [3] came out at 20%. In the test with Neutrophil [2], this molecule showed a pIC50 of 4.67.

With `CC1(C)CC[C@]2(C(=O)O[C@@H]3O[C@H](CO)[C@@H](O)[C@H](O)[C@H]3O)CC[C@]3(C)C(=CC[C@@H]4[C@@]5(C)CC[C@H](O)C(C)(C)[C@@H]5CC[C@]43C)[C@@H]2C1`, the pIC50 in the test on Neutrophil [1] was 5.02. Moreover, the “growth inhibition (GI)” value in the test on A549, in the test with DU-145, in the test on KB and in the test on HCT-8 was “inactive” throughout. Further, the inhibition at 30 µM in the test on Neutrophil [4] was found to be 43.6%.
